A short description of series [1]: (§1) Inhibition of HIV-1 nucleocapsid protein (12 to 55 residues) assessed a sreduction in TAR29/cTAR29 duplex formation preincubated for 15 mins followed by TAR29/cTAR29 addition and measured after 15 mins by nucleocapsid annealing mediated electrophoresis assay. More on the design: species or system Human immunodeficiency virus 1. An outline of the steps: (§2)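 TAR29 and cTAR29 hairpins folded separately (95°C 5 min, slow cooling) in Tris 25 mM, NaCl 30 mM, Mg(ClO4)2 0.2 mM, pH 7.5. NC(12–55, LAI strain; final 8 μM) preincubated with compound (DMSO ≤2%) 15 min at room temperature. Then 1 μM each hairpin added, 15 min at room temperature. Stopped with SDS/EDTA loading buffer; duplex resolved on native 12% PAGE. IC50 from Hill fit, triplicates.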

The test system of series [2] is Human immunodeficiency virus 1. Described as §1. Put shortly: as §2
The test system of series [3] is Human immunodeficiency virus 1. Put plainly: Binding affinity to HIV-1 nucleocapsid protein (1 to 55 residues) at 5 uM incubated for 30 mins by ESI-MS method.
In series [4] the test system is Human immunodeficiency virus 1. Put plainly: Binding affinity to HIV-1 nucleocapsid protein (1 to 55 residues) assessed as fractional protein occupancy ratio at 5 uM incubated for 30 mins by ESI-MS method.
Series [5] deals with Human immunodeficiency virus 1. Kind of series: Antiviral activity against HIV1 NL4-3 infected in human MT2 cells incubated for 72 hrs followed by reinfection in human TZM-bl cells measured after 48 hrs by luciferase reporter gene based bicycle infection assay. Type of series: functional, organism-based. The settings on record: Human immunodeficiency virus 1, NL4-3. Put shortly:
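This is a two-cycle format. MT-2 cells (50,000/well) were infected with NL4-3 alongside five-fold compound dilutions (5 nM–400 μM) and kept 72 h at 37°C, 5% CO2. Supernatant carrying first-round virus then infected TZM-bl cells (30,000/well) for 48 h under the same conditions. Luciferase RLU gave the IC50 with a 95% confidence interval.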

Series [6] concerns Human immunodeficiency virus 1. Kind of series: Inhibition of HIV-1 nucleocapsid protein (11 to 55 residues) assessed as reduction in dTAR55/cTAR55AD nucleic acid annealing at 200 uM by Alexa488 dye-based fluorimetric analysis. An outline of the steps:
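Pseudo-first-order annealing: 10 nM cTAR55 (5'-Alexa488, 3'-Dabcyl) and 100 nM dTAR55, each premixed with 8-fold NC(11–55, MAL strain, Zn-loaded). Buffer was Tris 25 mM, NaCl 30 mM, MgCl2 0.2 mM, pH 7.5, with 1% DMSO. Compound added to the dTAR55/NC mix. Fluorescence read at 480/519 nm, 20°C; rate constant from mono-exponential fit.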

Series [7] concerns MT2. Put plainly: Cytotoxicity against human MT2 cells after 72 hrs by CellTiter-Glo reagent-based assay. The settings on record: MT2, 72 h. (Cellular ATP, detected with luciferase, serves as a proxy for viable cell number.)
Series [8] relates to TZM. Put plainly: Cytotoxicity against human TZM-bl cells after 48 hrs by CellTiter-Glo reagent-based assay. The format is cell-based. An outline of the steps: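 Viability was measured by CellTiter-Glo ATP luminescence. TZM-bl cells (15,000/well) were incubated 48 h at 37°C, 5% CO2, with serial two-fold compound dilutions from 3.1 to 400 μM. Medium was then replaced by reagent, shaken 10 min, and luminescence read. TD50 was derived from RLU normalised to untreated cells (100% viability), with a 95% confidence interval.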

Series [9] is described as follows: Selectivity index, ratio of IC50 for human MT2 cells to IC50 for HIV1 NL4-3 infected in human MT2 cells. Type of series: toxicity, cell-based. The settings on record: uninfected versus infected with HIV1 NL4-3, read-out: Ratio IC50. An outline of the steps: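 Selectivity index from TD50 in MT-2 cells and IC50 from the BiCycle assay. […] BiCycle IC50: MT-2 cells infected with NL4-3 with compound for 72 h; supernatant then transferred to TZM-bl cells, luciferase read after 48 h.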

Series [10] can be described thus: Inhibition of HIV-1 nucleocapsid protein (11 to 55 residues) chaperone activity assessed as reduction in nucleocapsid-induced Alexa488-labeled TAR55AD nucleic acid destabilization using Dabcyl as quencher by spectrofluorimetry based nucleic acid destabilization assay. More on the design: species or system Human immunodeficiency virus 1. An outline of the steps:
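Preformed complex of 100 nM cTAR55 (5'-Alexa488, 3'-Dabcyl) and 1000 nM NC(11–55, MAL strain, Zn-loaded) in Tris 25 mM, NaCl 30 mM, MgCl2 0.2 mM, pH 7.5. Compound titrated in (25–500 μM); emission spectra taken at 480 nm excitation, 20°C. Inhibition calculated relative to cTAR alone and cTAR+NC, corrected for dilution and compound fluorescence. IC50 from Hill dose-response fit, triplicates.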

Series [11] concerns Human immunodeficiency virus 1. Kind of series: Antiviral activity against HIV1 NL4-3 infected in human TZM-bl cells measured after 2 days by luciferase reporter gene based monocycle infection assay. The format is functional, organism-based. The settings on record: Human immunodeficiency virus 1, NL4-3, TZM-bl, 48 h. An outline of the steps:
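TZM-bl cells (30,000/well) were infected with an NL4-3 stock in the presence of serial five-fold compound dilutions from 5 nM to 400 μM. Plates were held at 37°C, 5% CO2, for two days. Cells were then lysed and luciferase was read as RLU. IC50 was fitted from per-well RLU with a 95% confidence interval.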
(Reporter assays use an easily measured gene product as a stand-in for the process of interest.)

Series [12] in a line: Selectivity index, ratio of IC50 for human TZM-bl cells to IC50 for HIV1 NL4-3 infected in human TZM-bl cells. The settings on record: uninfected versus infected with HIV1 NL4-3, read-out: Ratio IC50. Type of series: toxicity, cell-based. Put shortly:
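Selectivity index from TD50 in TZM-bl cells and IC50 from the MonoCycle assay. […] MonoCycle IC50: 30,000 TZM-bl cells/well infected with NL4-3 with five-fold dilutions 5 nM–400 μM; luciferase RLU read after two days.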

Activity calls are given as the source filed them. The rule behind the calls is not given here.

By IC50 is commonly meant the point on the concentration scale where inhibition reaches its midpoint. A word on the inhibition: it is how much of the control response was suppressed.

For `O=C(O)c1ccc(NS(=O)(=O)c2ccc3[nH]c(=O)[nH]c3c2)cc1O`, the IC50 result in series [1] is listed as “Not Active”. Consider `N=C(N)c1ccc(N2CCCCC2)cc1`, for which the inhibition result in series [2] was “inactive”.

Turning to `Cc1nc(CN(C)S(=O)(=O)c2cc3[nH]c(=O)[nH]c3cc2Br)no1`, the IC50 result in series [1] is “Not Active”. The same measure, in the same setting: under `CS(=O)(=O)N1CCc2cc(NS(=O)(=O)c3ccc4[nH]c(=O)oc4c3)ccc21` stands “Not Active”. As for `Cc1ccc(-c2nn(CCC(=O)O)cc2/C=C2\SC(=N)NC2=O)cc1`, the inhibition result in series [2] was “inactive”. For the molecule `COc1ccccc1NC(=O)CCNS(=O)(=O)c1ccc2nc(O)oc2c1`, the IC50 entry in series [1] is on record as “Not Active”. In the case of `O=c1cc(Cc2nnc(S)n2-c2ccc(Cl)cc2)[nH]c(=O)[nH]1`, the inhibition result in series [2] was “Active”. Still for that read-out and setting: under `N#Cc1cnc(SCc2cccc(C(N)=O)c2)nc1N` stands “inactive”. As to `CSCCC(NS(=O)(=O)c1ccc2[nH]c(=O)oc2c1)C(=O)O` (configuration not stated), the IC50 entry in [1] is “Not Active”. The same measure, in the same setting: with `Cc1ccc(NC(=O)CCn2c(=O)[nH]c3cc(S(=O)(=O)N4CCCC4)ccc32)cc1` the entry was “Not Active”. As for `Cc1nc2c(c(=O)[nH]1)CCN(S(=O)(=O)c1cccc3nsnc13)C2`, the inhibition result in series [2] was “inactive”.

On to `O=C1CN(C(=O)Cc2n[nH]c(=O)c3ccccc23)CCN1`, for which the inhibition result in series [2] is “inactive”. For `COc1ccc(C(C)(C)C)cc1NS(=O)(=O)c1ccc2[nH]c(=O)[nH]c2c1`, the IC50 result in series [1] was “Not Active”. For the molecule `Cc1cc2[nH]c(=O)oc2cc1S(=O)(=O)NN1CCc2c(nc[nH]c2=O)C1`, in series [3], the outcome was Active. In series [1] (read-out: IC50), the concentration for half-maximal inhibition (IC50) is 170 µM. Take `O=c1[nH]c2ccc(S(=O)(=O)Nn3cnnc3)cc2o1`: the IC50 result in series [1] was “Not Active”. With `NC(=O)c1ccn(COc2ccccc2F)n1`, the inhibition result in series [2] is “inactive”. For `O=c1[nH]c2ccc(S(=O)(=O)Nc3cc(C(F)(F)F)ccc3Cl)cc2o1`, the result in [3] was Active. The IC50 in [1] (read-out: IC50) came to 179 µM.

As to `NC(=O)c1ccc(CNC(=O)Cn2ccc(=O)[nH]c2=O)cc1`, the inhibition entry in series [2] is “inactive”. Regarding `COc1ccccc1-c1nccn1CCc1n[nH]c(=O)[nH]1`, the inhibition result in series [2] is “inactive”. Take `O=c1[nH]c2ccc(S(=O)(=O)O)cc2[nH]1`: in [1], the IC50 result is reported as “Not Active”. Consider `O=C1N=NC(=S)N1c1ccc(Cl)c(Cl)c1`, for which the inhibition result in [2] is “Active”. Take `Cc1ccc(NS(=O)(=O)c2ccc3oc(=O)[nH]c3c2)c(C)c1`: the outcome in [3] was Active. Further, the Ratio in series [4] was found to be 0.06. For the molecule `N#Cc1ccc(CSc2nc3[nH]ncc3c(=O)[nH]2)cc1`, the inhibition entry in series [2] was “inactive”. With `Nc1cccc(C(=O)NCCCC(=O)O)c1`, the inhibition entry in series [2] is “inactive”.

Turning to `O=c1[nH]c2ccc(S(=O)(=O)Nc3cc(-c4ccccc4)no3)cc2[nH]1`, the IC50 result in [1] is listed as “Not Active”. Regarding `O=c1[nH]c2cc(S(=O)(=O)Nc3ccc4[nH]ncc4c3)ccc2o1`, in [3], the result was Active. Moreover, the IC50 in [5] was found to be 36.4 µM; in [7] it was 140 µM; in series [1] (read-out: IC50), 20 µM; in series [10], 210 µM; in series [11], 30.6 µM. In series [6], the inhibition worked out at 40%. For the same molecule, in series [4], the Ratio stood at 0.16. In series [8], the TD50 is 155 µM. Also, the selectivity ratio stood at 3.8 in series [9] and 5.1 in series [12].

Consider `COc1ccc(O)c(C(=O)c2cnc3[nH]c(=O)[nH]c(=O)c3c2)c1`, for which the inhibition entry in [2] is “inactive”.

As for `COc1cccc(CNn2cnnc2S)c1OCc1ccccc1`, the inhibition entry in series [2] was “inactive”. Still for that read-out and setting: with `O=C(CO)N1CCCC(c2[nH]ncc2Cc2ccccc2)C1` (configuration not stated) the entry was “inactive”. On the same count and under the same terms, under `COc1ccc2[nH]c(C(N)=O)cc2c1` stands “inactive”.

Take `N=C(N)NS(=O)(=O)c1ccc2[nH]c(=O)oc2c1`: in [1] (read-out: IC50), the IC50 turned out to be 203 µM. On to `O=C(O)c1ccc2c(c1)CCN2S(=O)(=O)c1ccc2[nH]c(=O)oc2c1`, for which the result in [3] was Active. The IC50 in series [1] (read-out: IC50) was 163 µM. On to `Cc1cc(CCCNc2nnnn2-c2ccccc2)n[nH]1`, for which, in series [2], the inhibition entry is “inactive”. Regarding `CC(=O)c1sc(NS(=O)(=O)c2ccc3[nH]c(=O)[nH]c3c2)nc1C`, the half-inhibitory concentration (IC50) entry in series [1] is “Not Active”. `O=C(Cn1[nH]cc2c(=O)ncnc1-2)NC1(c2ccccc2)CCC1`: in series [2], the inhibition entry is “inactive”. Regarding `O=C(O)CNS(=O)(=O)c1ccc2[nH]c(=O)oc2c1`, in series [1], the IC50 result is “Not Active”.

In the case of `c1ccc(-c2ccnc3[nH]ccc23)c(OCCn2ccnc2)c1`, the inhibition entry in series [2] is “inactive”. The same measure, in the same setting: under `O=C(COc1cccc(Cl)c1Cl)N1CCNC1=O` stands “inactive”; under `O=C(O)CCC1NC(=O)N(Cc2ccccc2)C1=O` (configuration not stated), “inactive”. For the molecule `Cc1cc(COc2ccc(Cl)cc2C(N)=O)no1`, in series [2], the inhibition result was “inactive”.

With `Cc1cc(C)n(CCOC(=O)c2ccc(N3CCNC3=O)cc2)n1`, the inhibition entry in [2] was “inactive”. With `O=c1[nH]c2ccc(S(=O)(=O)Nc3ccc(S(=O)(=O)NCC(F)(F)F)cc3)cc2o1`, the IC50 result in [1] is “Not Active”. In the case of `COc1cccc(-n2c(CCn3cccn3)n[nH]c2=O)c1`, the inhibition result in series [2] is “inactive”. As to `O=C(O)C1CCN(c2ncnc3nc[nH]c23)CC1`, the inhibition result in [2] was “inactive”.

For `O=C(CCC1NC(=O)c2ccccc21)Nc1nc[nH]n1` (configuration not stated), the inhibition result in series [2] is “inactive”. On the same count and under the same terms, with `Cc1nc[nH]c1-c1nccn1CCCc1ccccc1` the entry was “inactive”. Still for that read-out and setting: under `CC(CCc1ccccc1)NC(=O)c1ccc[nH]c1=O` (configuration not stated) stands “inactive”; under `O=C(CSc1ccccn1)c1ccc(O)c(O)c1`, “inactive”.

The record behind these values is ChEMBL document CHEMBL4251639, “Identification of novel 2-benzoxazolinone derivatives with specific inhibitory activity against the HIV-1 nucleocapsid protein” (Eur J Med Chem, 2018).
